From ChEMBL document CHEMBL1130286, “Nicotinamide derivatives as a new class of gastric H+/K(+)-ATPase inhibitors. 1. Synthesis and structure-activity relationships of N-substituted 2-(benzhydryl- and benzylsulfinyl)nicotinamides” (J Med Chem, 1997)
Blank lines part the entries; values can stand above or below the compound they belong to. Activity calls are given as the source filed them. No cut-off for these calls is given here.

Tests used:
Rattus norvegicus [1] = assay: Percent inhibition of histamine induced gastric acid secretion in pylorus-ligated rats at 100 mg/Kg intraduodenal dose; details: Stomach
[2] = system: Potassium-transporting ATPase (Oryctolagus cuniculus); assay: Percent inhibition of [14C]aminopyrine (AP) accumulation in dibutyryl cAMP stimulated rbbit parietal cells at 10 uM
[3] = biological target: Potassium-transporting ATPase (Oryctolagus cuniculus); assay: Inhibition of [14C]aminopyrine (AP) accumulation stimulated by dibutyryl cyclic AMP in isolated rabbit parietal cells
[4] = t1/2 is the time taken for the conversion of nicotinamides to isothiazolopyridine at pH=3.0; type: ADME
How it was run: (§1)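 Compound from a 10 µM DMSO solution was diluted into 100 mM HCl (pH 1) or pH-adjusted McIlvaine buffer (pH 3-7) containing Triton. Mixtures were incubated at 37 °C for various times. Remaining compound was measured by reversed-phase C18 HPLC (CH₃CN/10 mM phosphate pH 7.0) with UV detection at 254 nm, and half-lives were determined from these time points.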

[5] = biological target: Potassium-transporting ATPase (Sus scrofa, UniProt P19156); assay: Inhibition of porcine gastric H+/K+ ATPase; type: tissue-based, Stomach
Sequence of Potassium-transporting ATPase (P18434 whole entry): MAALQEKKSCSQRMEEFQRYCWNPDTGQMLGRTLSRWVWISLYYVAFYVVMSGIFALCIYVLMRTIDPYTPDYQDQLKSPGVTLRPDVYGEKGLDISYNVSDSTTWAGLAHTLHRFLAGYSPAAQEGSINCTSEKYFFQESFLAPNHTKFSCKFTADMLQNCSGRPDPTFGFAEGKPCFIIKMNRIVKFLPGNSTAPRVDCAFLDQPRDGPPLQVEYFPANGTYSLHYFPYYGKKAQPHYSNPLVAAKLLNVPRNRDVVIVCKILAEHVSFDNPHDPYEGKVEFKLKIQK
Sequence of Potassium-transporting ATPase (P19156 whole entry): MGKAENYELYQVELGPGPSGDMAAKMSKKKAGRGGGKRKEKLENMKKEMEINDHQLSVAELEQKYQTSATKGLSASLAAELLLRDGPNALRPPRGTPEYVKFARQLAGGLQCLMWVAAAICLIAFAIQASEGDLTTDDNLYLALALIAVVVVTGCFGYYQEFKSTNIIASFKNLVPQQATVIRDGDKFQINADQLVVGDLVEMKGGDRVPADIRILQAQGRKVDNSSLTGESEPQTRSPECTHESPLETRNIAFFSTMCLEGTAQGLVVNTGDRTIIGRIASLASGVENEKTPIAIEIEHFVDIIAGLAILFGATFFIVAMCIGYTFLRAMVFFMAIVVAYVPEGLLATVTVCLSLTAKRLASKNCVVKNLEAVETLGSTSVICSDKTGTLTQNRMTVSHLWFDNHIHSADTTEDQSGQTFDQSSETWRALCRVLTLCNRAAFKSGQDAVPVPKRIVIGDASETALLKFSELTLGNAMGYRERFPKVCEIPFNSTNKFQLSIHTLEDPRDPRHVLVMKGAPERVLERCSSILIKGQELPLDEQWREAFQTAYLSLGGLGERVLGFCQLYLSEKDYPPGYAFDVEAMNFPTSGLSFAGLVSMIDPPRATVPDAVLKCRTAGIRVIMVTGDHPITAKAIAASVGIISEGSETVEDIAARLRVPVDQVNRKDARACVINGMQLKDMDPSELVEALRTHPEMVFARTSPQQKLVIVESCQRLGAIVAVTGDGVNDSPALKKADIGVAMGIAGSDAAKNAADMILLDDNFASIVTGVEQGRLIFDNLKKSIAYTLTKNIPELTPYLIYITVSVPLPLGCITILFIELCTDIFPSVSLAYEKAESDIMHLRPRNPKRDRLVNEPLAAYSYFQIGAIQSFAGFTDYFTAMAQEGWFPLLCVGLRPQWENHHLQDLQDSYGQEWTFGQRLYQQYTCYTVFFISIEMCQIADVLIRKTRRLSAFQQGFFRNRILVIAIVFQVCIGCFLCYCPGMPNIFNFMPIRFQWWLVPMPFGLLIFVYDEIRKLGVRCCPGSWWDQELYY
How it was run: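 Porcine gastric microsomes (15 µg protein) were preincubated 30 min at 37 °C with compound in 50 mM Tris-HCl pH 7.4, 4 mM MgCl₂ and 5 µg/mL gramicidin, with or without 20 mM KCl. Reaction was started with 2 mM ATP (final) and run 20 min at 37 °C, then stopped with trichloroacetic acid. Released phosphate was measured by the Sanui method. Activity was the K⁺-dependent rate, with the K⁺-free rate subtracted.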

[6] = t1/2 is the time taken for the conversion of nicotinamides to isothiazolopyridine at pH=1.0; type: ADME
How it was run: as §1

Rattus norvegicus [7] = organism: Rattus norvegicus; assay: Inhibition of histamine induced gastric acid secretion in pylorus-ligated rats; type: functional; details: Stomach
How it was run: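 Male Wistar rats (~200 g) were fasted 24 h with water allowed, 4-7 per group. Under urethane (1 g/kg) the pylorus was ligated, and drug or vehicle was given intraduodenally right after ligation. Histamine (30 mg/kg) was given sc 30 min later. After 3 h, gastric juice volume was measured and acid titrated to pH 7 with 0.01 N NaOH. Total acid output versus controls gave percent inhibition.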

Rattus norvegicus [8] = assay: Percent inhibition of histamine induced gastric acid secretion in pylorus-ligated rats at 10 mg/Kg intraduodenal dose; details: Stomach
Rattus norvegicus [9] = assay: Percent inhibition of histamine induced gastric acid secretion in pylorus-ligated rats at 100 mg/Kg intraduodenal dose; Not effective; details: Stomach
[10] = t1/2 is the time taken for the conversion of nicotinamides to isothiazolopyridine at pH=5.0; type: ADME
How it was run: as §1

[11] = t1/2 is the time taken for the conversion of nicotinamides to isothiazolopyridine at pH=7.0; type: ADME
How it was run: as §1

Oryctolagus cuniculus [12] = organism: Oryctolagus cuniculus; assay: Percent inhibition of [14C]aminopyrine (AP) accumulation stimulated by dibutyryl cyclic AMP in isolated rabbit parietal cells; type: functional
How it was run: (§2)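 Parietal cells were isolated from rabbit gastric tissue, and the cell-rich fraction (1-2 × 10⁷ cells/300 µL) was put in Earle's balanced salt solution. The medium held 5.6 kBq [¹⁴C]aminopyrine, 25 mM HEPES-NaOH pH 7.4, 0.2% BSA and test compound. Cells were stimulated with 1 mM dbcAMP at 37 °C for 30 min under 95% O₂/5% CO₂, then centrifuged, solubilized and scintillation-counted. Counts with 0.1 mM dinitrophenol were subtracted, and IC50 came from regression lines.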

Oryctolagus cuniculus [13] = organism: Oryctolagus cuniculus; assay: Percent inhibition of [14C]aminopyrine (AP) accumulation stimulated by dibutyryl uM; type: functional
How it was run: as §2

Rattus norvegicus [14] = assay: Percent inhibition of histamine induced gastric acid secretion in pylorus-ligated rats at 3 mg/Kg intraduodenal dose; details: Stomach
Oryctolagus cuniculus [15] = organism: Oryctolagus cuniculus; assay: Percent inhibition of [14C]aminopyrine (AP) accumulation stimulated by dibutyryl uM; Not effective; type: functional
How it was run: as §2

Rattus norvegicus [16] = assay: Percent inhibition of histamine induced gastric acid secretion in pylorus-ligated rats at 100 mg/Kg […] dose; Not effective; type: functional, organism-based; details: Stomach

inhibition [2]: 55%
Structure (SMILES): O=C(Nc1ccncc1)c1cccnc1[S+]([O-])C(c1ccccc1)c1ccccc1 (stereo not given)
inhibition in vivo at 100 mg/kg (Rattus norvegicus [1]): 30.2%

IC50 [3]: 16600 nM | half-life [4]: 11.6 h | IC50 [5]: > 100000 nM | half-life [6]: 7.2 min
Structure (SMILES): COc1ccc(C[S+]([O-])c2ncccc2C(=O)Nc2ccncc2)c(OC)c1C (stereo not given)

IC50 [3]: 400 nM | half-life [4]: 0.49 h | IC50 [5]: > 100000 nM | half-life [6]: < 1.2 min
Structure (SMILES): CCOc1ccc(C[S+]([O-])c2ncccc2C(=O)Nc2ccncc2)c(OCC)c1 (stereo not given)
ED50 (Rattus norvegicus [7]): 11.2 mg/kg

IC50 [3]: 26000 nM | half-life [4]: 38.5 h | IC50 [5]: > 100000 nM | half-life [6]: 39.6 min
Structure (SMILES): COc1cccc(OC)c1C[S+]([O-])c1ncccc1C(=O)Nc1ccncc1 (stereo not given)
inhibition in vivo at 100 mg/kg (Rattus norvegicus [1]): 60.7% | inhibition in vivo at 10 mg/kg (Rattus norvegicus [8]): 12.7%

inhibition [2]: 19.6% | half-life [4]: 116 h | half-life [6]: 27 min
Structure (SMILES): COc1ccc(C[S+]([O-])c2ncccc2C(=O)Nc2ccncc2)c(OC)c1OC (stereo not given)

inhibition [2]: 43.7%
Structure (SMILES): O=C(Nc1cccnc1)c1cccnc1[S+]([O-])C(c1ccccc1)c1ccccc1 (stereo not given)
inhibition (Rattus norvegicus [9]): inactive

IC50 [3]: 590 nM | half-life [4]: 0.84 h | half-life [10]: 2310 min | half-life [11]: > 100 h | IC50 [5]: > 100000 nM | half-life [6]: < 1.2 min
Structure (SMILES): COc1ccc(C[S+]([O-])c2ncccc2C(=O)Nc2ccncc2)c(OC)c1 (stereo not given)
ED50 (Rattus norvegicus [7]): 4.2 mg/kg

IC50 [3]: 450 nM | half-life [4]: 0.71 h | IC50 [5]: > 100000 nM | half-life [6]: < 1.2 min
Structure (SMILES): CCOc1cc(OC)ccc1C[S+]([O-])c1ncccc1C(=O)Nc1ccncc1 (stereo not given)
ED50 (Rattus norvegicus [7]): 19 mg/kg

IC50 [3]: 1700 nM | half-life [4]: 3.3 h | IC50 [5]: > 100000 nM | half-life [6]: < 1.2 min
Structure (SMILES): COc1ccc(C[S+]([O-])c2ncccc2C(=O)Nc2ccncc2)c(OCCF)c1 (stereo not given)
ED50 (Rattus norvegicus [7]): 8.1 mg/kg

half-life [4]: 8.25 h | IC50 (Oryctolagus cuniculus [12]): 2200 nM | half-life [6]: < 1.2 min
Structure (SMILES): COCOc1cc(OC)ccc1C[S+]([O-])c1ncccc1C(=O)Nc1ccncc1 (stereo not given)
inhibition in vivo at 100 mg/kg (Rattus norvegicus [1]): 37.7%

inhibition [2]: 11.3% | half-life [6]: 462 min
Structure (SMILES): COc1cc(C[S+]([O-])c2ncccc2C(=O)Nc2ccncc2)cc(OC)c1OC (stereo not given)

inhibition [2]: 1.3%
Structure (SMILES): CC(C)CNC(=O)c1cccnc1[S+]([O-])C(c1ccccc1)c1ccccc1 (stereo not given)

IC50 [5]: 530 nM
Structure (SMILES): CC(C)Cn1sc2ncccc2c1=O

inhibition [2]: 47.6%
Structure (SMILES): O=C(Nc1c2ccccc2nc2ccccc12)c1cccnc1[S+]([O-])C(c1ccccc1)c1ccccc1 (stereo not given)

half-life [10]: 70.2 min | half-life [11]: 23.1 h
Structure (SMILES): COc1ccnc(C[S+]([O-])c2nc3ccc(OC(F)F)cc3[nH]2)c1OC (stereo not given) [PANTOPRAZOLE]

inhibition [2]: 33.1% | half-life [6]: 128 min
Structure (SMILES): COc1ccc(C[S+]([O-])c2ncccc2C(=O)Nc2ccncc2)cc1 (stereo not given)
inhibition in vivo at 100 mg/kg (Rattus norvegicus [1]): 44.4%

IC50 [5]: 220 nM
Structure (SMILES): O=c1c2cccnc2sn1-c1ccncc1

inhibition [2]: 93.5%
Structure (SMILES): CN(C)CCc1ccc(NC(=O)c2cccnc2[S+]([O-])C(c2ccccc2)c2ccccc2)cc1 (stereo not given)
Inhibition (Oryctolagus cuniculus [13]): 7.4%

Structure (SMILES): O=C(Nc1ccccn1)c1cccnc1[S+]([O-])C(c1ccccc1)c1ccccc1 (stereo not given)
Inhibition (Oryctolagus cuniculus [13]): 8%

inhibition [2]: 32.5% | half-life [4]: 0.14 h | IC50 [5]: > 100000 nM | half-life [6]: < 1.2 min
Structure (SMILES): COc1cc(OC)c(OC)cc1C[S+]([O-])c1ncccc1C(=O)Nc1ccncc1 (stereo not given)
inhibition in vivo at 100 mg/kg (Rattus norvegicus [1]): 21.7%

IC50 [3]: 59000 nM | half-life [4]: 1.78 h | half-life [6]: < 1.2 min
Structure (SMILES): COc1ccc(C[S+]([O-])c2ncccc2C(=O)Nc2ccncc2)c(OCCO)c1 (stereo not given)

half-life [4]: 2.75 h | IC50 (Oryctolagus cuniculus [12]): 2000 nM | half-life [6]: < 1.2 min
Structure (SMILES): COCOCCOc1cc(OC)ccc1C[S+]([O-])c1ncccc1C(=O)Nc1ccncc1 (stereo not given)
inhibition in vivo at 3 mg/kg (Rattus norvegicus [14]): 14.4% | inhibition in vivo at 10 mg/kg (Rattus norvegicus [8]): 76.6%

inhibition [2]: 61.8%
Structure (SMILES): O=C(Nc1ccc2ncccc2c1)c1cccnc1[S+]([O-])C(c1ccccc1)c1ccccc1 (stereo not given)
inhibition in vivo at 100 mg/kg (Rattus norvegicus [1]): 21.7%

Structure (SMILES): O=C(Nc1cccc2ccccc12)c1cccnc1[S+]([O-])C(c1ccccc1)c1ccccc1 (stereo not given)
inhibition (Oryctolagus cuniculus [15]): inactive

inhibition [2]: 68.6%
Structure (SMILES): Cc1cc(C)c2ccc(NC(=O)c3cccnc3[S+]([O-])C(c3ccccc3)c3ccccc3)nc2n1 (stereo not given)
inhibition (Rattus norvegicus [9]): inactive

half-life [10]: 19.2 min | half-life [11]: 10.5 h
Structure (SMILES): COc1ccc2[nH]c([S+]([O-])Cc3ncc(C)c(OC)c3C)nc2c1 (stereo not given) [OMEPRAZOLE]
ED50 (Rattus norvegicus [7]): 4.1 mg/kg

IC50 [3]: 1200 nM | half-life [4]: < 0.03 h | half-life [10]: 17.4 min | IC50 [5]: 7300 nM | half-life [6]: < 1.2 min
Structure (SMILES): COc1cc(OC)c(C[S+]([O-])c2ncccc2C(=O)Nc2ccncc2)c(OC)c1 (stereo not given)
ED50 (Rattus norvegicus [7]): 6.8 mg/kg

inhibition [2]: 58.3%
Structure (SMILES): CN(C)c1ccc(NC(=O)c2cccnc2[S+]([O-])C(c2ccccc2)c2ccccc2)cc1 (stereo not given)

inhibition [2]: 14.7%
Structure (SMILES): O=C(Nc1nccs1)c1cccnc1[S+]([O-])C(c1ccccc1)c1ccccc1 (stereo not given)

Structure (SMILES): O=C(Nc1cnccn1)c1cccnc1[S+]([O-])C(c1ccccc1)c1ccccc1 (stereo not given)
inhibition (Oryctolagus cuniculus [15]): inactive

inhibition [2]: 74.1%
Structure (SMILES): Cc1ccc(C(c2ccc(C)cc2)[S+]([O-])c2ncccc2C(=O)Nc2cccc3ncccc23)cc1 (stereo not given)
inhibition in vivo at 100 mg/kg (Rattus norvegicus [1]): 30.4%

Structure (SMILES): O=C(Nc1ncccn1)c1cccnc1[S+]([O-])C(c1ccccc1)c1ccccc1 (stereo not given)
inhibition (Oryctolagus cuniculus [15]): inactive

Structure (SMILES): O=C(NC1CCN(Cc2ccccc2)CC1)c1cccnc1[S+]([O-])C(c1ccccc1)c1ccccc1 (stereo not given)
inhibition (Rattus norvegicus [16]): inactive

Structure (SMILES): Cc1c(OCC(F)(F)F)ccnc1C[S+]([O-])c1nc2ccccc2[nH]1 (stereo not given) [LANSOPRAZOLE]
half-life [10]: 16.8 min | half-life [11]: 6.08 h

Structure (SMILES): COc1ncccc1NC(=O)c1cccnc1[S+]([O-])C(c1ccccc1)c1ccccc1 (stereo not given)
inhibition (Oryctolagus cuniculus [15]): inactive

inhibition [2]: 5%
Structure (SMILES): O=C(Nc1ccccc1)c1cccnc1[S+]([O-])C(c1ccccc1)c1ccccc1 (stereo not given)

IC50 [5]: 190 nM
Structure (SMILES): O=c1c2cccnc2sn1-c1ccccc1

IC50 [3]: 1500 nM
Structure (SMILES): Cc1ccc(C(c2ccc(C)cc2)[S+]([O-])c2ncccc2C(=O)Nc2ccncc2)cc1 (stereo not given)
inhibition in vivo at 100 mg/kg (Rattus norvegicus [1]): 48.1%

IC50 [3]: 1900 nM | half-life [4]: 28.8 h | half-life [6]: 4.2 min
Structure (SMILES): COc1cc(OC)c(C[S+]([O-])c2ncccc2C(=O)Nc2ccncc2)cc1Br (stereo not given)
inhibition in vivo at 100 mg/kg (Rattus norvegicus [1]): 34.8%

inhibition [2]: 24.4%
Structure (SMILES): Cc1ccc2cccc(NC(=O)c3cccnc3[S+]([O-])C(c3ccccc3)c3ccccc3)c2n1 (stereo not given)

IC50 [3]: 460 nM | half-life [4]: 0.09 h | half-life [10]: 257 min | IC50 [5]: > 100000 nM | half-life [6]: < 1.2 min
Structure (SMILES): COc1cc(C)c(C[S+]([O-])c2ncccc2C(=O)Nc2ccncc2)c(OC)c1 (stereo not given)
ED50 (Rattus norvegicus [7]): 5.7 mg/kg

inhibition [2]: 57.4%
Structure (SMILES): Nc1ccc(NC(=O)c2cccnc2[S+]([O-])C(c2ccccc2)c2ccccc2)cc1 (stereo not given)
